The values that follow come from ChEMBL document CHEMBL1799916, “Novel 3,5-bis(bromohydroxybenzylidene)piperidin-4-ones as coactivator-associated arginine methyltransferase 1 inhibitors: enzyme selectivity and cellular activity” (J Med Chem, 2011).

As a reminder, the IC50 is the point on the concentration scale where inhibition reaches its midpoint.

Experiment [1] addresses T1, Histone-lysine N-methyltransferase SUV39H1 (Homo sapiens) (UniProt O43463).
T1 sequence (whole entry): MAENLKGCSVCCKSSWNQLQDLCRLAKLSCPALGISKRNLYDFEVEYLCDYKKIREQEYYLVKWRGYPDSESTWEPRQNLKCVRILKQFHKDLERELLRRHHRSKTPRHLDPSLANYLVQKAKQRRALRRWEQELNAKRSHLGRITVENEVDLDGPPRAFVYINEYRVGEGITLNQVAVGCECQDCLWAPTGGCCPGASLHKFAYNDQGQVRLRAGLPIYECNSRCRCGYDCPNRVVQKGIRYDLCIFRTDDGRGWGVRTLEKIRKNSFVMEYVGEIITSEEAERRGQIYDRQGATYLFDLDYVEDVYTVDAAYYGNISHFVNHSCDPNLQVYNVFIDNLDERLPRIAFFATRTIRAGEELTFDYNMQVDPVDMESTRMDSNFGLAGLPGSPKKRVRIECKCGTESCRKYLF
Nature of the experiment: Inhibition of Suv39H1-mediated methylation of histone H3 at 100 uM after 90 mins by scintillation counting in presence of S-adenosyl-l-[methyl-3H]methionine.

The target in experiment [2] is T2, Histone-arginine methyltransferase CARM1 (Homo sapiens) (UniProt Q86X55).
T2 sequence (whole entry): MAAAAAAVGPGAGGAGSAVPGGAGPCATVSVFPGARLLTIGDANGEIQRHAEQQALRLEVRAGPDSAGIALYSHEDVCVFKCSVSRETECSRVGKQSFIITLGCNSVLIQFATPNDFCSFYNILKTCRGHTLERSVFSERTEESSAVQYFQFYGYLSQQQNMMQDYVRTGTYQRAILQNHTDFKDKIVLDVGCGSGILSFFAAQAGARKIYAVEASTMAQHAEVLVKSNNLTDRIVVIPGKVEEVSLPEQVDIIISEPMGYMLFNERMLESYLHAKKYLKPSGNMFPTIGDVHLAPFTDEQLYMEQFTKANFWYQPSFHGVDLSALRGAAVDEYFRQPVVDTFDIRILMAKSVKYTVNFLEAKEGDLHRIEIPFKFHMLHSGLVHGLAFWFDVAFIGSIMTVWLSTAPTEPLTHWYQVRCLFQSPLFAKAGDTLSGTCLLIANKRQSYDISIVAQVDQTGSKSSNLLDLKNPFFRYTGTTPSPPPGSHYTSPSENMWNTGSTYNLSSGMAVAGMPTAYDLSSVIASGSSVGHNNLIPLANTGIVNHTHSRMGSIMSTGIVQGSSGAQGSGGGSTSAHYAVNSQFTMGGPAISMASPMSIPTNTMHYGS
Put plainly: Inhibition of CARM1-mediated methylation of PABP1 at 100 uM after 90 mins by scintillation counting in presence of S-adenosyl-l-[methyl-3H]methionine. An outline of the steps:
(§1)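 Compound at 100 μM with 0.1–0.2 μM recombinant enzyme and 0.5–1.5 μM substrate in PBS pH 7.4 containing [³H]AdoMet. Incubated 30 °C for 90 min, then SDS-PAGE, PVDF transfer and overnight film fluorography. Ponceau-stained substrate bands cut out and dpm counted by liquid scintillation.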

Experiment [3] concerns the target T2, Histone-arginine methyltransferase CARM1 (Homo sapiens). Put plainly: Inhibition of CARM1-mediated methylation of histone H3 at 100 uM after 90 mins by scintillation counting in presence of S-adenosyl-l-[methyl-3H]methionine. An outline of the steps:
as §1

Experiment [4] shares this target. Put plainly: Inhibition of CARM1-mediated methylation of CA150 at 100 uM after 90 mins by scintillation counting in presence of S-adenosyl-l-[methyl-3H]methionine. The procedure, abridged:
as §1

The target in experiment [5] is T3, Histone-lysine N-methyltransferase SETD7 (Homo sapiens, UniProt Q8WTS6).
T3 sequence (Q8WTS6 whole entry): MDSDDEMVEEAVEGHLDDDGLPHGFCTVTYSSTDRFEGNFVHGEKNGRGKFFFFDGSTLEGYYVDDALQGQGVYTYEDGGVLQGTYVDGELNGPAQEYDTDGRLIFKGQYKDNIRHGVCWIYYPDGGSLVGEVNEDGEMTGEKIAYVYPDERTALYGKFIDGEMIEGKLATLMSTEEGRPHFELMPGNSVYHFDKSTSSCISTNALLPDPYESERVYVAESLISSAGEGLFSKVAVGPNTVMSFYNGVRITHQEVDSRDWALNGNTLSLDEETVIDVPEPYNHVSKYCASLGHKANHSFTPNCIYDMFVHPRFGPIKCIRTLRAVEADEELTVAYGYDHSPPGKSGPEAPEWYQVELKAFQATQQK
Put plainly: Inhibition of SET7-mediated methylation of histone H3 after 90 mins by scintillation counting in presence of S-adenosyl-l-[methyl-3H]methionine.

Activity calls are given as the source filed them. No cut-off for these calls is given here.

With `O=C1/C(=C/c2ccc(O)c(Br)c2)CN(Cc2ccccc2)C/C1=C\c1ccc(O)c(Br)c1`, the inhibition result in experiment [1] is “inactive”. Further, the inhibition entry in experiment [2], in experiment [3] and in experiment [4] was “Active” throughout. In experiment [5], the IC50 was greater than 667 µM.
`O=C1/C(=C/c2ccc(O)c(Br)c2)CN(Cc2cccc(Cl)c2)C/C1=C\c1ccc(O)c(Br)c1`: the inhibition entry in experiment [1] was “inactive”. Further, the inhibition result in experiment [2], in experiment [3] and in experiment [4] was “Active” throughout. Also, in experiment [5], the IC50 came out at 174 µM.
`O=C1/C(=C/c2ccc(O)c(Br)c2)CN(CC(=O)c2ccccc2)C/C1=C\c1ccc(O)c(Br)c1`: the inhibition entry in experiment [1] is “inactive”. Further, the inhibition entry in experiment [2], in experiment [3] and in experiment [4] was “Active” throughout. For the same compound, in experiment [5], the IC50 was found to be 149 µM.
